Tests used:
[1] = Drug level in mouse liver microsomes treated with 5-(8-Fluoro-3-(1-(3-methoxyquinolin-6-yl)ethyl)[1,2,4]-triazolo[4,3-a]pyridin-6-yl)-3-methylisoxazole assessed as compound formation in presence of NADPH by LC-MS/MS method; type: ADME
Summary of the method: (§1)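 Compound incubated with NADPH in mouse, rat, dog, monkey or human liver microsomes. Metabolites were identified by accurate mass spectrometry and MS/MS, and selected ion chromatograms were used to build metabolite profiles.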

Liver microsome [2] = experiment: Drug level in dog liver microsomes treated with 5-(8-Fluoro-3-(1-(3-methoxyquinolin-6-yl)ethyl)[1,2,4]-triazolo[4,3-a]pyridin-6-yl)-3-methylisoxazole assessed as compound formation in presence of NADPH by LC-MS/MS method; type: ADME, Canis lupus familiaris; summary of the method: as §1
Liver microsome [3] = experiment: Drug level in rat liver microsomes treated with 5-(8-Fluoro-3-(1-(3-methoxyquinolin-6-yl)ethyl)[1,2,4]-triazolo[4,3-a]pyridin-6-yl)-3-methylisoxazole assessed as compound formation in presence of NADPH by LC-MS/MS method; type: ADME; summary of the method: as §1
[4] = biological target: T1, Hepatocyte growth factor receptor (Homo sapiens, UniProt P08581); experiment: Inhibition of recombinant c-Met kinase domain (unknown origin) incubated for 30 mins using gastrin peptide substrate by HTRF assay
T1 sequence (P08581 whole entry, the tested form may be a part): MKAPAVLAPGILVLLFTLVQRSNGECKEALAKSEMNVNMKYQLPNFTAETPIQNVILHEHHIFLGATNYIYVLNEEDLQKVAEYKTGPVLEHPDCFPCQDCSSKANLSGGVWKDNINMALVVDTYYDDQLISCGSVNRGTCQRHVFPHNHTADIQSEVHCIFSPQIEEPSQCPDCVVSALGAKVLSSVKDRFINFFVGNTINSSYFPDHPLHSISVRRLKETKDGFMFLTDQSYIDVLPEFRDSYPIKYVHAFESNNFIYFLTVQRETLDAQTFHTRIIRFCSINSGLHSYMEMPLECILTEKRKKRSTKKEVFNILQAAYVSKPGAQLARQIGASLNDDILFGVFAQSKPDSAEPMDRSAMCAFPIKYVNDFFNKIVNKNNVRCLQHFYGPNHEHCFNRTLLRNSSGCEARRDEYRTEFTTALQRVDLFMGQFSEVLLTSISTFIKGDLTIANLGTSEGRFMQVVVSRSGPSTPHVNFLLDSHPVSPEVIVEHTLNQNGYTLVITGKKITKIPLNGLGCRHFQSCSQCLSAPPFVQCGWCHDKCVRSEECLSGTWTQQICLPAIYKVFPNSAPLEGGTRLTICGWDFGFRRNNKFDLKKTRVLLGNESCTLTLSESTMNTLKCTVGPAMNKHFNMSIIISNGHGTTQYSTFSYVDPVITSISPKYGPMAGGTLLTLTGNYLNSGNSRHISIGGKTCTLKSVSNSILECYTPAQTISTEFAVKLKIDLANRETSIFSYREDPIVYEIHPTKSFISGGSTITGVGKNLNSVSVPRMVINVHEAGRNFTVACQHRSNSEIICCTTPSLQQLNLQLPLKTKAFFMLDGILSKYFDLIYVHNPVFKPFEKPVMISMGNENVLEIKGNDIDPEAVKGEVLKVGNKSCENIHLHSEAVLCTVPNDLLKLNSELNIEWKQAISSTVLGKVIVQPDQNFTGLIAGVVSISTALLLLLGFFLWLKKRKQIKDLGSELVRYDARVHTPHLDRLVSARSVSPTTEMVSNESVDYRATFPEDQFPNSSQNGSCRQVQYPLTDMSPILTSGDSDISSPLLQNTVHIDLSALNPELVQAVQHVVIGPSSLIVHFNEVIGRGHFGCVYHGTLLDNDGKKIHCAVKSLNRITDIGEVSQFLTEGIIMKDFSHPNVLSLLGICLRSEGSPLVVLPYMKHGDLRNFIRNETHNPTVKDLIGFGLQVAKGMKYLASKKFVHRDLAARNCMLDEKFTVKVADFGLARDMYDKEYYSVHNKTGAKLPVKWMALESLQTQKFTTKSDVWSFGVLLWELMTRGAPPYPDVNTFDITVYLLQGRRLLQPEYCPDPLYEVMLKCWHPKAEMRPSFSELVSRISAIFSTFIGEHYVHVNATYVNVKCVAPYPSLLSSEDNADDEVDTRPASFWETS

[5] = biological target: T1, Hepatocyte growth factor receptor; experiment: Inhibition of HGF-stimulated c-Met autophosphorylation in serum starved human PC3 cells pre-incubated for 1 hr followed by human recombinant HGF stimulation for 10 mins by quantitative electrochemiluminescence immunoassay; type: cell-based, PC-3
Summary of the method: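 Serum-starved PC-3 cells (plated in high-glucose DMEM/10% FBS, then 16 h in low-glucose DMEM with 0.1% BSA) were treated with a 10-point inhibitor dilution for 1 h at 37 °C. Cells were then stimulated with 200 ng/mL recombinant human HGF for 10 min and lysed. Phospho-c-Met was captured with biotinylated anti-c-Met and 4G10 by electrochemiluminescence. IC50, n ≥ 2.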

Cytochrome P450 3A4 = Cytochrome P450 3A4 (Homo sapiens, UniProt P08684); experiment: Inhibition of CYP3A4 (unknown origin); type: ADME
Sequence of Cytochrome P450 3A4 (P08684 whole entry): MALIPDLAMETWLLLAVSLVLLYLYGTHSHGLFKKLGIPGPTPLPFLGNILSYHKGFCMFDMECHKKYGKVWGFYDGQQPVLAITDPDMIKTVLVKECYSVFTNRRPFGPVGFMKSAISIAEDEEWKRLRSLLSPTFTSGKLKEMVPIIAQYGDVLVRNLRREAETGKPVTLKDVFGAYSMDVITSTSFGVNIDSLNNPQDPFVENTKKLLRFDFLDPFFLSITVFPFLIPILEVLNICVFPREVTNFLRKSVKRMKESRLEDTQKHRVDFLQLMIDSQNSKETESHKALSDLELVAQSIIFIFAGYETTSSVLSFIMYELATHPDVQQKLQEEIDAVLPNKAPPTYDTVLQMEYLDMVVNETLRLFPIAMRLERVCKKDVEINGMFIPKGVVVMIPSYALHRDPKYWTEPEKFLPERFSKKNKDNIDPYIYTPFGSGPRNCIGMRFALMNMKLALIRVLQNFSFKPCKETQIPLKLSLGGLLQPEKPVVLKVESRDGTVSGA

Cytochrome P450 2D6 = Cytochrome P450 2D6 (Homo sapiens, UniProt P10635); experiment: Inhibition of CYP2D6 (unknown origin); type: ADME
Sequence of Cytochrome P450 2D6 (P10635 whole entry): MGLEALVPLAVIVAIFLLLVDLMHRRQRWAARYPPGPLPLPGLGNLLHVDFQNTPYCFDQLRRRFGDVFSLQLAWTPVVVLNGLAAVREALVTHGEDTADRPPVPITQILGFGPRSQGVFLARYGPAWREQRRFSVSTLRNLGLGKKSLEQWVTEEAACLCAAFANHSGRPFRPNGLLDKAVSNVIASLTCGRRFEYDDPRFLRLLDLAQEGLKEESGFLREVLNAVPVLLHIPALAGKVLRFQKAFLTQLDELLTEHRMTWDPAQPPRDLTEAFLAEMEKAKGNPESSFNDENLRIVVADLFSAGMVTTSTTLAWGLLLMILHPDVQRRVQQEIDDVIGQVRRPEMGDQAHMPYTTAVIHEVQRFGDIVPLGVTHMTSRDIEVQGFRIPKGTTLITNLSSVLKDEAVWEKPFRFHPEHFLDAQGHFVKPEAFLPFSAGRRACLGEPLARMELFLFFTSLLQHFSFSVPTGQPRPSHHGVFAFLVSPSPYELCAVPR

[6] = Clearance in Sprague-Dawley rat at 0.25 mg/kg, iv; type: ADME, organism-based; set-up: dose 0.25 mg/kg, route intravenous; conditions: Sprague-Dawley, in vivo
[7] = Half life in Sprague-Dawley rat at 0.25 mg/kg, iv; type: ADME, organism-based; set-up: dose 0.25 mg/kg, route intravenous; conditions: in vivo
[8] = Volume of distribution at steady state in Sprague-Dawley rat at 0.25 mg/kg, iv; type: ADME, organism-based; set-up: dose 0.25 mg/kg, route intravenous; conditions: in vivo, read-out: Vdss
Summary of the method: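 Male Sprague-Dawley rats were given a single IV dose of 0.25 mg/kg. The vehicle was DMSO, or for some compounds 20% (w/v) hydroxypropyl β-cyclodextrin in water adjusted to pH 3.5 with MSA. NC marks cases where the terminal disposition rate constant could not be characterized for lack of slope.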

[9] = Oral bioavailability in Sprague-Dawley rat at 2 mg/kg; type: ADME, organism-based; conditions: in vivo
Summary of the method: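 Male Sprague-Dawley rats given 2.0 mg/kg orally in 2% (w/v) hydroxypropylmethylcellulose, 1% (w/v) Tween 80 in water, pH 2.2 (adjusted with HCl or MSA). Some inhibitors instead used 10% (v/v) dimethylacetamide in the same vehicle.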

[10] = AUC (0 to infinity) in Sprague-Dawley rat at 0.25 mg/kg, iv; type: ADME, organism-based, Plasma; set-up: dose 0.25 mg/kg, route intravenous, time infinity; conditions: Sprague-Dawley, plasma
[11] = Drug level in mouse liver microsomes treated with 5-(8-Fluoro-3-(1-(3-(2-methoxyethoxy)quinolin-6-yl)ethyl)-[1,2,4]triazolo[4,3-a]pyridin-6-yl)-3-methylisoxazole assessed as compound formation in presence of NADPH by LC-MS/MS method; type: ADME; summary of the method: as §1
Liver microsome [12] = experiment: Drug level in rat liver microsomes treated with 5-(8-Fluoro-3-(1-(3-(2-methoxyethoxy)quinolin-6-yl)ethyl)-[1,2,4]triazolo[4,3-a]pyridin-6-yl)-3-methylisoxazole assessed as compound formation in presence of NADPH by LC-MS/MS method; type: ADME; summary of the method: as §1
Liver microsome [13] = experiment: Drug level in human liver microsomes treated with 5-(8-Fluoro-3-(1-(3-(2-methoxyethoxy)quinolin-6-yl)ethyl)-[1,2,4]triazolo[4,3-a]pyridin-6-yl)-3-methylisoxazole assessed as compound formation in presence of NADPH by LC-MS/MS method; type: ADME; summary of the method: as §1
[14] = Drug level in monkey liver microsomes treated with 5-(8-Fluoro-3-(1-(3-(2-methoxyethoxy)quinolin-6-yl)ethyl)-[1,2,4]triazolo[4,3-a]pyridin-6-yl)-3-methylisoxazole assessed as compound formation in presence of NADPH by LC-MS/MS method; type: ADME, Macaca mulatta; conditions: rhesus monkey; summary of the method: as §1
Liver microsome [15] = experiment: Drug level in dog liver microsomes treated with 5-(8-Fluoro-3-(1-(3-(2-methoxyethoxy)quinolin-6-yl)ethyl)-[1,2,4]triazolo[4,3-a]pyridin-6-yl)-3-methylisoxazole assessed as compound formation in presence of NADPH by LC-MS/MS method; type: ADME, Canis lupus familiaris; summary of the method: as §1
Liver microsome [16] = experiment: Stability in human liver microsomes assessed as compound turnover rate; type: ADME
Liver microsome [17] = experiment: Stability in rat liver microsomes assessed as compound turnover rate; type: ADME

SMILES	IC50 [4]	IC50 [5]	clearance [6]	half-life [7]	Vd [8]	bioavailability [9]	AUC(0-inf) [10]	further results
COc1cnc2ccc([C@H](C)c3nnc4c(F)cc(-c5cc(CO)no5)cn34)cc2c1	–	–	–	–	–	–	–	Drug metabolism [1]: metabolite_detected; Drug metabolism (Liver microsome [2]): metabolite_detected; Drug metabolism (Liver microsome [3]): metabolite_detected
Fc1cc(-c2ccccc2)cn2c(Cc3ccc4ncccc4c3)nnc12	60 nM	–	–	–	–	–	–	–
Cc1cc(-c2cc(F)c3nnc([C@@](C)(F)c4ccc5ncccc5c4)n3c2)sn1	780 nM	–	–	–	–	–	–	–
Cc1cc(-c2cc(F)c3nnc([C@@H](C)c4ccc5ncc(O)cc5c4)n3c2)on1	–	–	–	–	–	–	–	Drug metabolism [1]: metabolite_detected; Drug metabolism (Liver microsome [2]): metabolite_detected; Drug metabolism (Liver microsome [3]): metabolite_detected
Cn1cc(-c2cc(F)c3nnc(Cc4ccc5nc(N)sc5c4)n3c2)cn1	52 nM	–	–	–	–	–	–	–
CC(=O)Nc1nc2ccc(Cc3nnc4c(F)cc(-c5cnn(C)c5)cn34)cc2s1	67 nM	–	–	–	–	–	–	–
Fc1cc(-c2ccccc2)cn2c(C(F)(F)c3ccc4ncccc4c3)nnc12	23 nM	–	–	–	–	–	–	–
COc1cnc2ccc([C@@H](C)c3nnc4c(F)cc(-c5cc(C)no5)cn34)cc2c1	370 nM	–	–	–	–	–	–	–
Cn1cc(-c2cc(F)c3nnc(C(F)(F)c4ccc5ncccc5c4)n3c2)cn1	22 nM	15 nM	0.167 mL/min/kg	6.6 h	0.13 L/kg	110%	44.4 µM·h	inhibition (INH) (Cytochrome P450 3A4): Not Active; inhibition (INH) (Cytochrome P450 2D6): Not Active
Cc1cc(-c2cc(F)c3nnc([C@@H](C)c4ccc5ncc(OCC(=O)O)cc5c4)n3c2)on1	–	–	–	–	–	–	–	Drug metabolism [11]: metabolite_detected; Drug metabolism (Liver microsome [12]): metabolite_detected; Drug metabolism (Liver microsome [13]): metabolite_detected; Drug metabolism [14]: metabolite_detected; Drug metabolism (Liver microsome [15]): metabolite_detected
CC[C@@H](c1ccc2ncc(OC)cc2c1)c1nnc2c(F)cc(-c3cc(C)no3)cn12	28 nM	67 nM	–	–	–	–	–	–
COc1ccc2c(OCc3nnc4ccc(-c5ccccc5)cn34)ccnc2c1	31 nM	–	–	–	–	–	–	–
Fc1cc(-c2cnn(C3CC3)c2)cn2c(C(F)(F)c3ccc4ncccc4c3)nnc12	24 nM	25 nM	0.167 mL/min/kg	4.4 h	0.09 L/kg	40%	42.6 µM·h	inhibition (INH) (Cytochrome P450 3A4): Not Active; inhibition (INH) (Cytochrome P450 2D6): Not Active
c1ccc(-c2ccc3nnc(Cc4ccc5ncccc5c4)n3c2)cc1	210 nM	–	–	–	–	–	–	–
Cn1cc(-c2cc(F)c3nnc(Cc4ccc5ncc(O)cc5c4)n3c2)cn1	51 nM	–	–	–	–	–	–	–
Cn1cc(-c2cc(F)c3nnc(Cc4ccc5nccnc5c4)n3c2)cn1	182 nM	–	–	–	–	–	–	–
COc1cnc2ccc(C3(c4nnc5c(F)cc(-c6cc(C)no6)cn45)CC3)cc2c1	93 nM	–	–	–	–	–	–	–
Cc1cc(-c2cc(F)c3nnc([C@@H](C)c4ccc5ncc(OCCO)cc5c4)n3c2)on1	–	–	–	–	–	–	–	Drug metabolism [11]: metabolite_detected; Drug metabolism (Liver microsome [12]): metabolite_detected; Drug metabolism (Liver microsome [13]): metabolite_detected; Drug metabolism [14]: metabolite_detected; Drug metabolism (Liver microsome [15]): metabolite_detected
Cc1cc(-c2cc(F)c3nnc(C(C)(C)c4ccc5ncc(O)cc5c4)n3c2)on1	> 400 nM	–	–	–	–	–	–	–

More lines, in order of falling IC50 [4], values ahead:

IC50 [4]	IC50 [5]	clearance [6]	half-life [7]	Vd [8]	bioavailability [9]	AUC(0-inf) [10]	SMILES	further results
18 nM	–	–	–	–	–	–	Cn1cc(-c2cc(F)c3nnc(Cc4ccc5ncccc5c4)n3c2)cn1	–
12 nM	32 nM	–	–	–	–	–	Fc1cc(-c2ccccn2)cn2c(C(F)(F)c3ccc4ncccc4c3)nnc12	inhibition (INH) (Cytochrome P450 3A4): Not Active; inhibition (INH) (Cytochrome P450 2D6): Not Active
11 nM	35 nM	–	–	–	–	–	Cc1ncc(-c2cc(F)c3nnc(C(F)(F)c4ccc5ncccc5c4)n3c2)s1	inhibition (INH) (Cytochrome P450 3A4): Not Active; inhibition (INH) (Cytochrome P450 2D6): Not Active
11 nM	–	–	–	–	–	–	COc1cnc2ccc(Cc3nnc4c(F)cc(-c5cnn(C)c5)cn34)cc2c1	–
9 nM	22 nM	–	2.8 h	–	–	10.5 µM·h	COc1cnc2ccc([C@H](C)c3nnc4c(F)cc(-c5cc(C)ns5)cn34)cc2c1	–
9 nM	9 nM	0.667 mL/min/kg	2.5 h	0.13 L/kg	62%	18.5 µM·h	Cc1cc(-c2cc(F)c3nnc(C(F)(F)c4ccc5ncccc5c4)n3c2)on1	inhibition (INH) (Cytochrome P450 3A4): Not Active; inhibition (INH) (Cytochrome P450 2D6): Not Active
7 nM	12 nM	25.5 mL/min/kg	0.33 h	0.38 L/kg	–	0.44 µM·h	Cc1cc(-c2cc(F)c3nnc([C@@H](C)c4ccc5ncccc5c4)n3c2)sn1	–
7 nM	–	–	–	–	–	–	COc1ccc2c(OCc3nnc4c(F)cc(-c5ccccc5)cn34)ccnc2c1	–
5 nM	6 nM	30.2 mL/min/kg	0.72 h	1.07 L/kg	27%	0.37 µM·h	Cc1cc(-c2cc(F)c3nnc([C@](C)(F)c4ccc5ncccc5c4)n3c2)sn1	–
5 nM	4 nM	22.2 mL/min/kg	1.1 h	1.25 L/kg	10%	0.52 µM·h	COc1cnc2ccc([C@@](C)(F)c3nnc4c(F)cc(-c5cc(C)ns5)cn34)cc2c1	–
5 nM	7 nM	4.5 mL/min/kg	2.2 h	0.64 L/kg	27%	2.5 µM·h	COc1cnc2ccc([C@@](C)(F)c3nnc4c(F)cc(-c5cnn(C)c5)cn34)cc2c1	–
4 nM	7 nM	27.8 mL/min/kg	0.3 h	0.39 L/kg	110%	0.38 µM·h	Fc1cc(-c2cscn2)cn2c(C(F)(F)c3ccc4ncccc4c3)nnc12	inhibition (INH) (Cytochrome P450 3A4): Not Active; inhibition (INH) (Cytochrome P450 2D6): Not Active
3 nM	8 nM	< 0.167 mL/min/kg	–	0.09 L/kg	35%	101 µM·h	COc1cnc2ccc(C(F)(F)c3nnc4c(F)cc(-c5cc(C)no5)cn34)cc2c1	Stability (Liver microsome [16]): Stable; Stability (Liver microsome [17]): Stable; inhibition (INH) (Cytochrome P450 3A4): Not Active; inhibition (INH) (Cytochrome P450 2D6): Not Active
2 nM	3 nM	4.17 mL/min/kg	2.7 h	0.79 L/kg	38%	2.4 µM·h	COc1cnc2ccc([C@@](C)(F)c3nnc4c(F)cc(-c5cc(C)no5)cn34)cc2c1	–
2 nM	7 nM	1.5 mL/min/kg	1.5 h	0.18 L/kg	9%	6.5 µM·h	COc1cnc2ccc(C(F)(F)c3nnc4c(F)cc(-c5cscn5)cn34)cc2c1	Stability (Liver microsome [16]): Stable; Stability (Liver microsome [17]): Stable; inhibition (INH) (Cytochrome P450 3A4): Not Active; inhibition (INH) (Cytochrome P450 2D6): Not Active
2 nM	15 nM	2.33 mL/min/kg	1.8 h	0.25 L/kg	13%	4.5 µM·h	COc1cnc2ccc([C@H](C)c3nnc4c(F)cc(-c5cnn(C)c5)cn34)cc2c1	–
1 nM	4 nM	4.33 mL/min/kg	1.3 h	0.37 L/kg	27%	2.7 µM·h	COc1cnc2ccc([C@H](C)c3nnc4c(F)cc(-c5cn(C)cn5)cn34)cc2c1	–
